Assay results as given in ChEMBL document CHEMBL1127320, “Dual-action cephalosporins incorporating a 3'-tertiary-amine-linked quinolone” (J Med Chem, 1994).
In brackets after ≈: the same amount, converted by molar mass.

How the values were obtained:
[1] = biological target: T1, Penicillin-binding protein 1A (Escherichia coli K-12) (UniProt P02918); experiment: Affinity against penicillin binding protein 1a of Escherichia coli UB1005 (DC0) was evaluated.
T1 sequence (whole entry): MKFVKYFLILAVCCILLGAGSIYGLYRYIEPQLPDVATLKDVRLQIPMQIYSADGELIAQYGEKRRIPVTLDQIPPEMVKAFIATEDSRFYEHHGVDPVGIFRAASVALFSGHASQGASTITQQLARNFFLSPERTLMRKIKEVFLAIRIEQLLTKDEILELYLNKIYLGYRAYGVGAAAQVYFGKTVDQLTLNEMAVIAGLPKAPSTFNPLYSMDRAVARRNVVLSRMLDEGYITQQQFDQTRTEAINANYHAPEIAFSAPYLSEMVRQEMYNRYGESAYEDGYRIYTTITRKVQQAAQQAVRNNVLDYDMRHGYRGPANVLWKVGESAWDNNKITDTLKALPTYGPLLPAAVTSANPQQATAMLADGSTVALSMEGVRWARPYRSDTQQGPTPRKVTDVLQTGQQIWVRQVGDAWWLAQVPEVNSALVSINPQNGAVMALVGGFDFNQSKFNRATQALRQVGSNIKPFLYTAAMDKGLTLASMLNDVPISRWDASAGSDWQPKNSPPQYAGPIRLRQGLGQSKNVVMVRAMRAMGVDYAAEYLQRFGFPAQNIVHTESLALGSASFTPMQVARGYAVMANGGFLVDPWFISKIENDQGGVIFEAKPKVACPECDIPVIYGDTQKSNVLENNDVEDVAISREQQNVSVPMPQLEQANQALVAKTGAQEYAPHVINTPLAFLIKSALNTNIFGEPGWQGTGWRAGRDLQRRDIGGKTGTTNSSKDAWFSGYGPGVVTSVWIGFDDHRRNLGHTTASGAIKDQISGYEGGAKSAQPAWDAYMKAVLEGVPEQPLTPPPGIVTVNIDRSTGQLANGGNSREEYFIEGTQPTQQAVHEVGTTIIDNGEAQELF
Method in brief: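 Solubilized membranes from sonicated E. coli UB1005 were used. Binding to penicillin-binding proteins was measured as inhibition of [14C]penicillin G binding.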

[2] = biological target: T2, Penicillin-binding protein 1B (Escherichia coli K-12) (UniProt P02919); experiment: Affinity for penicillin binding protein 1b of Escherichia coli UB1005 (DC0) was evaluated.; set-up: unit not given here
T2 sequence (whole entry): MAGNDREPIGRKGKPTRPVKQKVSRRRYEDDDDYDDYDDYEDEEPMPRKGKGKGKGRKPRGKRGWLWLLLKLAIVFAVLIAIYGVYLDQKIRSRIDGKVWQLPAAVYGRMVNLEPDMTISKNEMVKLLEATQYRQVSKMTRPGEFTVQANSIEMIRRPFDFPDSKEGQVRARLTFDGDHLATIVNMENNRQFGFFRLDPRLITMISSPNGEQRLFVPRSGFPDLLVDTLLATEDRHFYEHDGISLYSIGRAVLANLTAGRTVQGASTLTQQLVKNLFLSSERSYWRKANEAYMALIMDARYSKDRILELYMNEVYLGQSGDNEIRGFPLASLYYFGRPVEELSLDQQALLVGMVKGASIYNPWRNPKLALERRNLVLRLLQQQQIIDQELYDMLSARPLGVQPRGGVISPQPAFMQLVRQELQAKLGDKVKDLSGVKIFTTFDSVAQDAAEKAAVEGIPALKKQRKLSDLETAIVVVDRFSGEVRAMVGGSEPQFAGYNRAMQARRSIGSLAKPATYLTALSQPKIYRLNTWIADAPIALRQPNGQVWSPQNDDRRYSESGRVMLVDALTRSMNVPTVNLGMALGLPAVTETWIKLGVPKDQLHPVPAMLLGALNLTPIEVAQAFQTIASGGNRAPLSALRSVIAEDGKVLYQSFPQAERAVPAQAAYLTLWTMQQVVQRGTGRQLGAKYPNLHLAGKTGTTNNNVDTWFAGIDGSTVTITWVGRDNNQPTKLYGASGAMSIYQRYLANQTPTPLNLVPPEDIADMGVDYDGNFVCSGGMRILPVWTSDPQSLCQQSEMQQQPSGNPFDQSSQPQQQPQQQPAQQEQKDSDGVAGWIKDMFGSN
Method in brief: (§1)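 Solubilised membranes from sonicated E. coli UB1005 served as the binding-protein source. Binding was read as inhibition of [14C]penicillin G binding.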

[3] = biological target: T3, Peptidoglycan D,D-transpeptidase MrdA (Escherichia coli K-12) (UniProt P0AD65); experiment: Affinity for penicillin binding protein 2 of Escherichia coli UB1005 (DC0) was evaluated.; set-up: unit not given here; method in brief: as §1
T3 sequence (whole entry): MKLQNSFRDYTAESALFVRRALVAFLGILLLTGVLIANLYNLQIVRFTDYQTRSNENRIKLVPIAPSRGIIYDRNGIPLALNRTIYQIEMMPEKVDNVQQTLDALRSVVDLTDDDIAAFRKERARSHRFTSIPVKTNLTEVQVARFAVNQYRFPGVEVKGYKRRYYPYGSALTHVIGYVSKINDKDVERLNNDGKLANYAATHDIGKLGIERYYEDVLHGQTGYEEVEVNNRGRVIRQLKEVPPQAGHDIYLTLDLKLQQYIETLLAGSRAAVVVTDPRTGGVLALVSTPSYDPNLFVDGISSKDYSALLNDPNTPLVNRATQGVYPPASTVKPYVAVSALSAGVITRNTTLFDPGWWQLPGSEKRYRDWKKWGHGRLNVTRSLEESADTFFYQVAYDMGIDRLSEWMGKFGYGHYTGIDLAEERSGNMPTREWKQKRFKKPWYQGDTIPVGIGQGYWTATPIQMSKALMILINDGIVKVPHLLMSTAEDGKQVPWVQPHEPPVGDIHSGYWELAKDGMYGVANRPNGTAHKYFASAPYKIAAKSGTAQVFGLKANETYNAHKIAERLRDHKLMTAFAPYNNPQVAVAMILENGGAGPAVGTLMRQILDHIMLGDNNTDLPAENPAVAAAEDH

Escherichia coli [4] = experiment: Minimum inhibitory concentration against E. coli UB1005 (DC0)
Citrobacter freundii = experiment: In vitro minimum inhibitory concentration was measured against Citrobacter freundii BS-16 (beta lactamase producer) strain.; format: functional
Method in brief: (§2)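 MICs were determined by agar dilution with 2-fold dilutions giving final 128–0.0156 µg/mL, extended to 0.000977 µg/mL where needed. Streptococci were tested on brain heart infusion agar plus 20 units/mL catalase, Proteus on Mueller-Hinton with 3% agar, and others on Mueller-Hinton agar. Inocula were 100-fold-diluted overnight cultures, about 3 × 10^4 CFU/spot, read after overnight incubation at 36 °C.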

Escherichia coli [5] = experiment: In vitro minimum inhibitory concentration was measured against Escherichia coli 257 strain.; format: functional
Method in brief: (§3)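 Streptococci were tested on brain heart infusion agar plus 20 units/mL catalase, Proteus on Mueller-Hinton with 3% agar, and others on Mueller-Hinton agar. Inocula were 100-fold-diluted overnight cultures, about 3 × 10^4 CFU/spot, read after overnight incubation at 36 °C.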

Escherichia coli [6] = experiment: In vitro minimum inhibitory concentration was measured against Escherichia coli ATCC 25922 strain.; format: functional; method in brief: as §3
Escherichia coli [7] = experiment: In vitro minimum inhibitory concentration was measured against Escherichia coli TEM-1 (Beta lactamase producer) strain.; format: functional; method in brief: as §3
Enterococcus faecalis = experiment: In vitro minimum inhibitory concentration was measured against Enterococcus faecalis ATCC 29212 strain.; format: functional; method in brief: as §3
Enterobacter cloacae [8] = experiment: In vitro minimum inhibitory concentration was measured against Enterobacter cloacae 5699 strain.; format: functional
Enterobacter cloacae [9] = experiment: In vitro minimum inhibitory concentration was measured against Enterobacter cloacae p99 (beta lactamase producer) strain.; format: functional
Klebsiella pneumoniae = experiment: In vitro minimum inhibitory concentration was measured against Klebsiella pneumoniae A strain.; format: functional; method in brief: as §3
Micrococcus luteus = experiment: In vitro minimum inhibitory concentration was measured against Micrococcus luteus ATCC 9341 strain.; format: functional; method in brief: as §3
[10] = biological target: T1, Penicillin-binding protein 1A (Escherichia coli K-12); experiment: Affinity for penicillin binding protein 1a of Escherichia coli UB1005 (DC0) was evaluated.; set-up: unit not given here; method in brief: as §1
Proteus mirabilis = experiment: In vitro minimum inhibitory concentration was measured against Proteus mirabilis 90 strain.; format: functional; method in brief: as §3
Pseudomonas aeruginosa [11] = experiment: In vitro minimum inhibitory concentration was measured against Pseudomonas aeruginosa 18S/H strain.; format: functional; method in brief: as §3
Pseudomonas aeruginosa [12] = experiment: In vitro minimum inhibitory concentration was measured against Pseudomonas aeruginosa 8780 strain.; format: functional; method in brief: as §3
Proteus vulgaris = experiment: In vitro minimum inhibitory concentration was measured against Proteus vulgaris 1028BC (beta lactamase producer) strain.; format: functional; method in brief: as §3
Serratia marcescens = experiment: In vitro minimum inhibitory concentration was measured against Serratia marcescens 1071(beta lactamase producer) strain.; format: functional; method in brief: as §3
Staphylococcus aureus [13] = experiment: In vitro minimum inhibitory concentration was measured against Staphylococcus aureus 67-0 (Methicillin resistant) strain.; format: functional
Staphylococcus aureus [14] = experiment: In vitro minimum inhibitory concentration was measured against Staphylococcus aureus 753 (Methicillin resistant) strain.; format: functional
Staphylococcus aureus [15] = experiment: In vitro minimum inhibitory concentration was measured against Staphylococcus aureus smith strain.; format: functional
Streptococcus pneumoniae = experiment: In vitro minimum inhibitory concentration was measured against Streptococcus pneumoniae 6301 strain; format: functional; method in brief: as §3
Streptococcus pyogenes = experiment: In vitro minimum inhibitory concentration was measured against Streptococcus pyogenes 4 strain.; format: functional; method in brief: as §3
Escherichia coli [16] = experiment: Minimum inhibitory concentration for DC2, a permeability mutant; method in brief: as §2
[17] = test system: Penicillin-binding protein 3 (Escherichia coli); experiment: Affinity for penicillin binding protein 3 of Escherichia coli UB1005 (DC0) was evaluated.; set-up: unit not given here

CC(C)(O/N=C(\C(=O)N[C@@H]1C(=O)N2C(C(=O)[O-])=C(C[n+]3ccccc3)CS[C@H]12)c1csc(N)n1)C(=O)O
Binding affinity [1]: 10 | Binding affinity [2]: 10 | Binding affinity [3]: > 100 | MIC (Escherichia coli [4]): 0.125 µg/mL (≈ 0.229 µM)

Nc1nc(/C(=N/OCC(=O)O)C(=O)N[C@@H]2C(=O)N3C(C(=O)O)=C(CN4CCN(c5cc6c(cc5F)c(=O)c(C(=O)O)cn6C5CC5)CC4)CS[C@H]23)cs1
MIC (Citrobacter freundii): 1 µg/mL (≈ 1.3 µM) | MIC (Escherichia coli [5]): 0.25 µg/mL (≈ 0.324 µM) | MIC (Escherichia coli [6]): 0.5 µg/mL (≈ 0.649 µM) | MIC (Escherichia coli [7]): 0.5 µg/mL (≈ 0.649 µM) | MIC (Enterococcus faecalis): 16 µg/mL (≈ 20.8 µM) | MIC (Enterobacter cloacae [8]): 1 µg/mL (≈ 1.3 µM) | MIC (Enterobacter cloacae [9]): 0.25 µg/mL (≈ 0.324 µM) | MIC (Klebsiella pneumoniae): 1 µg/mL (≈ 1.3 µM) | MIC (Micrococcus luteus): 1 µg/mL (≈ 1.3 µM) | Binding affinity [10]: > 100 | Binding affinity [2]: > 100 | Binding affinity [3]: > 100 | MIC (Proteus mirabilis): 2 µg/mL (≈ 2.59 µM) | MIC (Pseudomonas aeruginosa [11]): 4 µg/mL (≈ 5.19 µM) | MIC (Pseudomonas aeruginosa [12]): 8 µg/mL (≈ 10.4 µM) | MIC (Proteus vulgaris): 1 µg/mL (≈ 1.3 µM) | MIC (Serratia marcescens): 2 µg/mL (≈ 2.59 µM) | MIC (Staphylococcus aureus [13]): 32 µg/mL (≈ 41.5 µM) | MIC (Staphylococcus aureus [14]): 8 µg/mL (≈ 10.4 µM) | MIC (Staphylococcus aureus [15]): 8 µg/mL (≈ 10.4 µM) | MIC (Streptococcus pneumoniae): 0.25 µg/mL (≈ 0.324 µM) | MIC (Streptococcus pyogenes): 0.125 µg/mL (≈ 0.162 µM) | MIC (Escherichia coli [16]): 4 µg/mL (≈ 5.19 µM) | MIC (Escherichia coli [4]): 2 µg/mL (≈ 2.59 µM) | Binding affinity [17]: 2

CC(C)(O/N=C(\C(=O)N[C@@H]1C(=O)N2C(C(=O)O)=C(CN3CCN(c4cc5c(cc4F)c(=O)c(C(=O)O)cn5C4CC4)CC3)CS[C@H]12)c1csc(N)n1)C(=O)O
MIC (Citrobacter freundii): 0.125 µg/mL (≈ 0.156 µM) | MIC (Escherichia coli [5]): 0.25 µg/mL (≈ 0.313 µM) | MIC (Escherichia coli [6]): 0.25 µg/mL (≈ 0.313 µM) | MIC (Escherichia coli [7]): 0.5 µg/mL (≈ 0.626 µM) | MIC (Enterococcus faecalis): 8 µg/mL (≈ 10 µM) | MIC (Enterobacter cloacae [8]): 1 µg/mL (≈ 1.25 µM) | MIC (Enterobacter cloacae [9]): 0.5 µg/mL (≈ 0.626 µM) | MIC (Klebsiella pneumoniae): 0.5 µg/mL (≈ 0.626 µM) | MIC (Micrococcus luteus): 2 µg/mL (≈ 2.5 µM) | Binding affinity [10]: 100 | Binding affinity [2]: 100 | Binding affinity [3]: 100 | MIC (Proteus mirabilis): 2 µg/mL (≈ 2.5 µM) | MIC (Pseudomonas aeruginosa [11]): 2 µg/mL (≈ 2.5 µM) | MIC (Pseudomonas aeruginosa [12]): 8 µg/mL (≈ 10 µM) | MIC (Proteus vulgaris): 1 µg/mL (≈ 1.25 µM) | MIC (Serratia marcescens): 1 µg/mL (≈ 1.25 µM) | MIC (Staphylococcus aureus [13]): 16 µg/mL (≈ 20 µM) | MIC (Staphylococcus aureus [14]): 8 µg/mL (≈ 10 µM) | MIC (Staphylococcus aureus [15]): 8 µg/mL (≈ 10 µM) | MIC (Streptococcus pneumoniae): 0.25 µg/mL (≈ 0.313 µM) | MIC (Streptococcus pyogenes): 0.25 µg/mL (≈ 0.313 µM) | MIC (Escherichia coli [16]): 0.25 µg/mL (≈ 0.313 µM) | MIC (Escherichia coli [4]): 4 µg/mL (≈ 5.01 µM) | Binding affinity [17]: 2
